Measurements reported in ChEMBL document CHEMBL5705892, “MK-2206, an allosteric Akt inhibitor, enhances antitumor efficacy by standard chemotherapeutic agents or molecular targeted drugs in vitro and in vivo” (Mol Cancer Ther, 2010).
Active and inactive are the calls of the source. The calls are words filed in the database; no cut-off is given here.

Assays:
[1] = Toxicity in human NCI-H292 cells xenografted CD-1 mouse assessed as weight loss at 120 mg/kg, po administered 3 times per week for 2 weeks starting 2 hrs post-erlotinib treatment and measured during compound dosing; assay type: organism-based; settings: in vivo, 336 h
How it was run: (§1)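 NCI-H292 cells in 50% Matrigel/PBS injected s.c. into flank of female CD1-nude mice; dosing began after 2 wk at mean tumour 0.2 cm³, n = 5/group. […] Body weight and signs monitored; treatment ended day 16.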

HCC827 = experiment: Antiproliferative activity against human HCC827 cells assessed as reduction in cell proliferation measured after 72 hrs by celltiter-glo assay; assay type: functional, cell-based; settings: HCC827, 72 h
How it was run: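 Cells in RPMI 1640 with 10% heat-inactivated FBS at 37°C and 5% CO₂ were seeded at 2 to 3 × 10³ per well. […] Growth was read as cellular ATP by CellTiter-Glo.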

NCI-H292 = experiment: Induction of apoptosis in human NCI-H292 cells assessed as increase in caspase-3/7 activity up to 3 umol/L measured after 48 hrs by caspase-glo 3/7 assay; assay type: functional, cell-based; settings: dose <= 3.0 µmol/L
How it was run: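 Caspase-3/7 activity was measured by Caspase-Glo 3/7 and expressed as fold over DMSO vehicle control. The experiment was done twice.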

[2] = In vivo inhibition of ERK phosphorylation at T202/Y204 residues in human NCI-H292 cells xenografted mouse at 120 mg/kg, po administered as single dose measured after 12 hrs by Western blot analysis relative to control; assay type: functional
Mus musculus = experiment: In vivo inhibition of AKT in human NCI-H292 cells xenografted mouse at 120 mg/kg, po administered as single dose measured after 12 hrs by immunoprecipitation assay; assay type: functional, organism-based
[3] = Toxicity in human NCI-H292 cells xenografted CD-1 mouse assessed as death at 360 mg/kg, po administered once a week for 2 weeks and measured during compound dosing; assay type: organism-based; settings: in vivo, 336 h; how it was run: as §1
[4] = Toxicity in human NCI-H292 cells xenografted CD-1 mouse assessed as death at 360 mg/kg, po administered once a week for 2 weeks starting 2 hrs post-erlotinib treatment and measured during compound dosing; assay type: organism-based; settings: in vivo, 336 h; how it was run: as §1
NCI-N87 = experiment: Synergistic antiproliferative activity against lapatinib pretreated human NCI-N87 cells assessed as combination index at ED50 measured after 72 hrs by celltiter-glo assay; assay type: functional
MDA-MB-468 [5] = experiment: Synergistic antiproliferative activity against human MDA-MB-468 cells assessed as combination index at ED75 treated 24 hrs prior to lapatinib and measured after 72 hrs by celltiter-glo assay; assay type: functional; settings: time 96 hrs
MDA-MB-468 [6] = experiment: Synergistic antiproliferative activity against human MDA-MB-468 cells assessed as combination index at ED90 measured after 96 hrs in presence of lapatinib by celltiter-glo assay; assay type: functional
SK-OV-3 = experiment: Antitumor activity against human SK-OV-3 cells xenografted in po dosed CB17/icr SCID mouse assessed as tumor growth inhibition administered 3 times per week for 2 weeks starting 2 hrs post lapatinib treatment and measured twice a week during compound dosing by caliper method; assay type: functional, organism-based; settings: dose 60-120 mg/kg
How it was run: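 SK-OV-3 cells were implanted s.c. into female C.B-17/ICR-scid mice, which were randomized at 0.13 cm³, n = 5. Lapatinib (water) was given at 100 mg/kg po on days 0–4 and 7–11. MK-2206 (30% Captisol) was given at 60 or 120 mg/kg po on days 0, 2, 4, 7, 9, 11. Tumor volume by calipers twice weekly.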

[7] = Toxicity in human HCC70 cells xenografted CB17/icr SCID mouse assessed as body weight loss at 120 mg/kg, po administered 3 times per week for 3 weeks starting 2 hrs post-lapatinib treatment and measured during compound dosing; assay type: organism-based; settings: in vivo, 504 h
How it was run: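 HCC70 cells in 50% Matrigel/PBS injected s.c. into flank of female C.B-17/ICR-scid mice; dosing began after 3 wk, groups randomized at mean tumour 0.2 cm³ (n = 5). Lapatinib 100 mg/kg p.o. in distilled water, 5 d/wk for 3 wk; MK-2206 in 30% Captisol p.o. 3×/wk for 3 wk, given 2 h after lapatinib. Body weight and physical signs monitored throughout.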

BT-474 = experiment: Synergistic antiproliferative activity against human BT-474 cells assessed as combination index at ED75 measured after 72 hrs in presence of docetaxel by celltiter-glo assay; assay type: functional
How it was run: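 Cells grown in RPMI 1640 with 10% heat-inactivated FBS at 37°C, 5% CO₂. Seeded at 2 to 3 × 10³ per well; drugs added 24 h later. […] Viability read as cellular ATP by CellTiter-Glo. CI calculated by Chou–Talalay from median-effect plots at ED50, ED75 and ED90.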

SK-BR-3 = experiment: Synergistic antiproliferative activity against human SK-BR-3 cells assessed as combination index at ED50 measured after 72 hrs in presence of docetaxel by celltiter-glo assay; assay type: functional
MDA-MB-468 [8] = experiment: Synergistic antiproliferative activity against human MDA-MB-468 cells assessed as combination index at ED90 measured after 72 hrs in presence of docetaxel by celltiter-glo assay; assay type: functional
PC-3 = experiment: Antitumor activity against human PC-3 cells xenografted in CD1 nude mouse assessed as reduction in tumor volume at 120 mg/kg, po administered 3 times per week for 2 weeks and measured during compound dosing by caliper method; assay type: functional, organism-based
How it was run: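 Male CD1-nude mice received s.c. PC-3 cells and were treated from day 25 after implant, at 0.2 cm³, n = 5. Docetaxel (0.73% ethanol in saline) was given at 5 mg/kg i.v. on day 0. MK-2206 (30% Captisol) was given at 120 mg/kg po on days 1, 3, 5, 8, 10, 12. Caliper volume twice weekly.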

NCI-H460 = experiment: Synergistic antiproliferative activity against human NCI-H460 cells assessed as combination index at ED75 measured after 72 hrs in presence of 5-FU by celltiter-glo assay; assay type: functional
A2780 = experiment: Cell cycle arrest in human A2780 cells assessed as increase in accumulation of cells at sub-G1 phase measured after 72 hrs in presence of gemcitabine by propidium iodide staining based flow cytometry; assay type: functional
[9] = Toxicity in human NCI-H460 cells xenografted CD1 nude mouse assessed as body weight loss at 120 mg/kg, po administered 3 times per week for 2 weeks measured on day 14 to 16; assay type: organism-based; settings: in vivo, 336 h, time 14-16 day
How it was run: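 NCI-H460 cells in 50% Matrigel/PBS injected s.c. into flank of CD1-nude mice; randomized at mean tumour 0.2 cm³ (n = 5). MK-2206 in 30% Captisol, 120 mg/kg p.o. days 0, 2, 4, 7, 9, 11. Carboplatin 50 mg/kg i.v. in saline days 0 and 7 (from day 12 after implant), or gemcitabine 100 mg/kg i.v. in saline days 0 and 7 (from day 8). Body weight monitored.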

NCI-H661 = experiment: Synergistic antiproliferative activity against human NCI-H661 cells assessed as combination index at ED25 to ED90 measured after 72 hrs in presence of carboplatin by celltiter-glo assay; assay type: functional

## Cl.NC1(c2ccc(-c3nc4ccn5c(=O)[nH]nc5c4cc3-c3ccccc3)cc2)CCC1
[1]
  Activity: Toxic
HCC827
  IC50: 4.3 µM
NCI-H292
  Activity: inactive
[2]
  inhibition in vivo at 120 mg/kg: 27.7%
Mus musculus
  inhibition: Active
[3]
  Activity: Non-Toxic
[4]
  Activity: Non-Toxic
NCI-N87
  CI50: 0.18
MDA-MB-468 [5]
  CI75: 0.18
MDA-MB-468 [6]
  CI90: 0.18
SK-OV-3
  TGI: Dose-Dependent Effect
[7]
  Activity: Non-Toxic
BT-474
  CI75: 0.8
SK-BR-3
  CI50: 0.8
MDA-MB-468 [8]
  CI90: 0.9
PC-3
  Activity: Active
NCI-H460
  CI75: 0.45
A2780
  Activity: Dose-Dependent Effect
[9]
  Activity: Non-Toxic
NCI-H661
  CI: 0.37
